Published values pooled from the literature.
Compare with care: the assays were run in different laboratories.
Organism: Nakaseomyces glabratus
Observed: microbial growth

SMILES	test	test system	setting	MIC
CCCCCCCCCCCCCCN1CCNCC1	broth dilution	ATCC2001	48 h	0.975 µg/mL
COc1cc(NC(C)CCCN)c2nc(C(C)(C)C)ccc2c1Oc1ccc(Cl)c(Cl)c1 (centres unmarked)	broth dilution	ATCC90030		20 µg/mL
OC(Cn1cncn1)(Cn1cncn1)c1ccc(F)cc1F	broth dilution	MY1381		8 µg/mL
Fc1ccc(C2(Cn3cncn3)CO2)c(F)c1 (centres unmarked)	broth dilution	ATCC2001	48 h	> 31.3 µg/mL
COc1cc(-c2ccc(C(C)(C)C)cc2)cc(C(C)C#Cc2c(C)nc(N)nc2N)c1 (centres unmarked)	resazurin			207 µg/mL
C[C@@H]1[C@H](O)[C@@H](C)/C=C/C=C/C=C/C=C/C=C/C=C/C=C/[C@H](O[C@@H]2O[C@H](C)[C@@H](O)[C@H](N)[C@@H]2O)C[C@@H]2O[C@](O)(C[C@@H](O)C[C@@H](O)[C@H](O)CC[C@@H](O)C[C@@H](O)CC(=O)O[C@H]1C)C[C@H](O)[C@H]2C(=O)O	broth dilution	ATCC90030		0.63 µg/mL
OC(CNCCN1CCOCC1)(Cn1cncn1)c1ccc(F)cc1F (centres unmarked)	broth dilution	ATCC2001	48 h	31.3 µg/mL
CCCCCOc1c(OC)cc(NC(C)CCCNC(=O)C(N)C(C)CC)c2nc(C(C)(C)C)ccc12 (centres unmarked)	broth dilution	ATCC90030		> 20 µg/mL
OC(Cn1cncn1)(Cn1cncn1)c1ccc(F)cc1F			clinical isolate	4 µg/mL
CCCCCCCCCCN1CCNCC1	broth dilution	ATCC2001	48 h	7.8 µg/mL
C[C@@H]1[C@H](O)[C@@H](C)/C=C/C=C/C=C/C=C/C=C/C=C/C=C/[C@H](O[C@@H]2O[C@H](C)[C@@H](O)[C@H](N)[C@@H]2O)C[C@@H]2O[C@](O)(C[C@@H](O)C[C@@H](O)[C@H](O)CC[C@@H](O)C[C@@H](O)CC(=O)O[C@H]1C)C[C@H](O)[C@H]2C(=O)O		ATCC90030		0.68 µM
CCCCCCCCOc1c(OC)cc(NC(C)CCCNC(=O)C2CCCN2)c2nc(C(C)(C)C)ccc12 (centres unmarked)	broth dilution	ATCC90030		20 µg/mL
CCC(C#Cc1c(C)nc(N)nc1N)c1cc(OC)c(OC)c(OC)c1 (centres unmarked)	resazurin			89 µg/mL
C[C@@H]1[C@H](O)[C@@H](C)/C=C/C=C/C=C/C=C/C=C/C=C/C=C/[C@H](O[C@@H]2O[C@H](C)[C@@H](O)[C@H](N)[C@@H]2O)C[C@@H]2O[C@](O)(C[C@@H](O)C[C@@H](O)[C@H](O)CC[C@@H](O)C[C@@H](O)CC(=O)O[C@H]1C)C[C@H](O)[C@H]2C(=O)O	broth dilution			1.25 µg/mL
